Activity calls are given as the source filed them.
Tests used:
Escherichia coli [1] = test: Inhibition of Escherichia coli DNA polymerase I Klenow fragment at 200 uM
Procedure, shortened: (§1)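 Compound dissolved in DMSO and sonicated 30 s, then held with each polymerase (final 0.05 U) in 50 mM Tris-HCl pH 7.5, 1 mM DTT, 50% glycerol, 0.1 mM EDTA at 0 °C for 10 min. Reaction with poly(dA)/oligo(dT)12-18 and dTTP ran 60 min at 37 °C (Taq at 74 °C). Activity relative to no-compound control; means ± SEM, four independent experiments.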

[2] = system: Human immunodeficiency virus; test: Inhibition of HIV reverse transcriptase at 200 uM
Escherichia coli [3] = test: Inhibition of Escherichia coli T4 DNA polymerase at 200 uM; procedure, shortened: as §1
[4] = system: Brassica oleracea var. botrytis; test: Inhibition of cauliflower DNA polymerase epsilon at 200 uM; procedure, shortened: as §1
Oncorhynchus masou = test: Inhibition of fish DNA polymerase delta at 200 uM; procedure, shortened: as §1
[5] = molecular target: T1, DNA polymerase alpha catalytic subunit (Drosophila melanogaster) (UniProt P26019); test: Inhibition of fruit fly DNA polymerase alpha at 200 uM; procedure, shortened: as §1
T1 sequence (whole entry): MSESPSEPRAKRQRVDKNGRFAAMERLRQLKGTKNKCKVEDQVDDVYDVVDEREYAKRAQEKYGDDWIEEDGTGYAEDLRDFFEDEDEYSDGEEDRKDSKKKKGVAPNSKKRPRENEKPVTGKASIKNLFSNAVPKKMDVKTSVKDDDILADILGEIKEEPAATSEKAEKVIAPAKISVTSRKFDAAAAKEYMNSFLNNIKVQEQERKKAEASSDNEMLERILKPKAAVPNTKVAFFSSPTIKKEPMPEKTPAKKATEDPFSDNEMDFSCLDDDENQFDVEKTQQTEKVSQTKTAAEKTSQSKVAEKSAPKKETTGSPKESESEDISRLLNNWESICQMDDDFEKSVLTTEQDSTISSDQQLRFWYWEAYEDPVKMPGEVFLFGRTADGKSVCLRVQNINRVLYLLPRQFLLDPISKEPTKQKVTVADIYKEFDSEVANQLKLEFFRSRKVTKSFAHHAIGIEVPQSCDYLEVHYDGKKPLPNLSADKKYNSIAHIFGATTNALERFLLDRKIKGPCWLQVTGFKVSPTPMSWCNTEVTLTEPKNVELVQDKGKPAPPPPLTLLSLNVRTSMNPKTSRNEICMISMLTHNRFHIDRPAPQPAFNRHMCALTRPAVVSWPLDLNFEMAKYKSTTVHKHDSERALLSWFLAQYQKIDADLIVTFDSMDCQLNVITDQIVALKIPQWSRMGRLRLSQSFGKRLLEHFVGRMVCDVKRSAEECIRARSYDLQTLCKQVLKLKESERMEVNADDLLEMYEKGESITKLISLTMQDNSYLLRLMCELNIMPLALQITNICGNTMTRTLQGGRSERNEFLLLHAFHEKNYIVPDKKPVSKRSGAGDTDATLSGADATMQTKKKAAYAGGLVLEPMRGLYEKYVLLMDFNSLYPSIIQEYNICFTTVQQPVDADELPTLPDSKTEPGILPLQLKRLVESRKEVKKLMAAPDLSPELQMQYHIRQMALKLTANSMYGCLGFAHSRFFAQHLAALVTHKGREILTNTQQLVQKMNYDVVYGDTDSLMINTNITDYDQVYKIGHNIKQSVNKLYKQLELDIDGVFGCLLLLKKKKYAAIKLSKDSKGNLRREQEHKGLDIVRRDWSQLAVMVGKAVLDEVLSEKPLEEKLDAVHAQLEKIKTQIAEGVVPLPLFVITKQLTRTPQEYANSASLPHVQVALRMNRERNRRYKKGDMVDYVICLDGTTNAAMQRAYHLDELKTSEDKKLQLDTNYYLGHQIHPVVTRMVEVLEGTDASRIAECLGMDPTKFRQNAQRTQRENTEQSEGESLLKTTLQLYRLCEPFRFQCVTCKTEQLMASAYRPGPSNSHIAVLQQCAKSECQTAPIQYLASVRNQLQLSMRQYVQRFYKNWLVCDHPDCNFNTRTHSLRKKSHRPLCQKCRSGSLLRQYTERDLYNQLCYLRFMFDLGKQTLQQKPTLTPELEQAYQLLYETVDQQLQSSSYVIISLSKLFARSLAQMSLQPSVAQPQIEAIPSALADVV

Measured: Activity

C/C(=C\CC[C@H](C)C(=O)O)[C@H]1CC[C@H](C(=O)O)CC1
inactive: all assays above
